Assays:
Format in all cases: functional
MDA-MB-468 = test: Cytotoxicity against human MDA-MB-468 cells after 48 hrs by SRB assay; details: MDA-MB-468, 48 h
Summary of the method: (§1)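 NCI 60-cell-line screen. Cells preincubated 24 h at 37 °C, 5% CO2; time-zero plates TCA-fixed. Compounds dissolved in DMSO and tested at five concentrations (100, 10, 1.0, 0.1, 0.01 µM) for 48 h continuous exposure. Adherent cells fixed with cold TCA (10% final), then SRB stained; absorbance at 515 nm. GI50, TGI and LC50 calculated from growth relative to time-zero and untreated controls.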

[1] = Cytotoxicity against human EKVX cells after 48 hrs by SRB assay; summary of the method: as §1
HCT-15 = test: Cytotoxicity against human HCT15 cells after 48 hrs by SRB assay; details: HCT-15, 48 h; summary of the method: as §1
ACHN = test: Cytotoxicity against human ACHN cells after 48 hrs by SRB assay; details: for CC50: read-out: LC50 (the source's name); summary of the method: as §1
RXF 393 = test: Cytotoxicity against human RXF393 cells after 48 hrs by SRB assay; details: RXF 393, 48 h; summary of the method: as §1
Plasmodium falciparum = test: Antimalarial activity against Plasmodium falciparum NF54 infected in human serum at 20 ug/ml after 48 hrs by fluorometric method
Summary of the method: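 Asynchronous P. falciparum NF54 at 1.5–2% parasitemia, 5% hematocrit in RPMI with 10% human serum, exposed 48 h at 37 °C under 90% N2/5% CO2/5% O2 at the stated concentration; parasite DNA stained with ethidium bromide after proteinase K lysis; viability % = (Flu treated − medium)/(Flu untreated − medium) ×100; triplicate.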

NCI-H460 = test: Cytotoxicity against human NCI-H460 cells after 48 hrs by SRB assay; details: NCI-H460, 48 h; summary of the method: as §1
HT-29 = test: Cytotoxicity against human HT-29 cells after 48 hrs by SRB assay; details: HT-29, 48 h; summary of the method: as §1
MCF7 = test: Cytotoxicity against human MCF7 cells after 48 hrs by SRB assay; details: MCF7, 48 h; for CC50: read-out: LC50 (the source's name); summary of the method: as §1
SF-539 = test: Cytotoxicity against human SF539 cells after 48 hrs by SRB assay; details: SF-539, 48 h; for CC50: read-out: LC50 (the source's name); summary of the method: as §1
Hs-578T = test: Cytotoxicity against human Hs578T cells after 48 hrs by SRB assay; summary of the method: as §1
SF-268 = test: Cytotoxicity against human SF268 cells after 48 hrs by SRB assay; details: SF-268, 48 h; summary of the method: as §1
IGROV-1 = test: Cytotoxicity against human IGROV1 cells after 48 hrs by SRB assay; details: IGROV-1, 48 h; summary of the method: as §1
OVCAR-8 = test: Cytotoxicity against human OVCAR8 cells after 48 hrs by SRB assay; details: OVCAR-8, 48 h; summary of the method: as §1
SR = test: Cytotoxicity against human SR cells after 48 hrs by SRB assay
Summary of the method: (§2)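 NCI 60-cell screen. Cells grew 24 h (37 °C, 5% CO2) before compound was added. Compounds were in DMSO and diluted in medium with gentamicin, then tested at five levels (100, 10, 1.0, 0.1, 0.01 µM) with 48 h continuous exposure. Adherent cells were fixed with TCA (10% final) and stained with 0.4% SRB, absorbance read at 515 nm. A time-zero plate was included. LC50 is the concentration giving 50% loss of protein relative to time zero.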

SK-OV-3 = test: Cytotoxicity against human SKOV3 cells after 48 hrs by SRB assay; details: SK-OV-3, 48 h; summary of the method: as §1
OVCAR-5 = test: Cytotoxicity against human OVCAR5 cells after 48 hrs by SRB assay; details: OVCAR-5, 48 h; summary of the method: as §1
NCI/ADR-RES = test: Cytotoxicity against human NCI/ADR-RES cells after 48 hrs by SRB assay; details: for CC50: read-out: LC50 (the source's name); summary of the method: as §1
HL-60(TB) = test: Cytotoxicity against human HL-60(TB) cells after 48 hrs by SRB assay; details: HL-60, 48 h; for CC50: read-out: LC50 (the source's name); summary of the method: as §1
U-251 = test: Cytotoxicity against human U251 cells after 48 hrs by SRB assay; details: U-251, 48 h; for CC50: read-out: LC50 (the source's name); summary of the method: as §2
CAKI-1 = test: Cytotoxicity against human Caki1 cells after 48 hrs by SRB assay; details: CAKI-1, 48 h; summary of the method: as §1
BT-549 = test: Cytotoxicity against human BT549 cells after 48 hrs by SRB assay; details: BT-549, 48 h; summary of the method: as §1
SW-620 = test: Cytotoxicity against human SW620 cells after 48 hrs by SRB assay; details: SW-620, 48 h; summary of the method: as §2

## COc1ccc(C2CC(c3ccc(Nc4ccnc5cc(Cl)ccc45)cc3)=NN2C=O)cc1 (centres undefined)
MDA-MB-468
  GI50: 1 µM
  LC50: > 100 µM
[1]
  GI50: > 100 µM
  LC50: > 100 µM
HCT-15
  GI50: 2.97 µM
  LC50 (concentration killing 50% of cells relative to time zero): > 100 µM
ACHN
  GI50: 7.02 µM
  CC50: > 100 µM
RXF 393
  GI50: 11.6 µM
  LC50 (concentration killing 50% of cells): > 100 µM
Plasmodium falciparum
  inhibition at 20 µg/mL: 0%
NCI-H460
  GI50: > 100 µM
  LC50: > 100 µM
HT-29
  GI50: 3.81 µM
  LC50: > 100 µM
MCF7
  GI50: 8.78 µM
  CC50: > 100 µM
SF-539
  GI50: > 100 µM
  CC50: > 100 µM
Hs-578T
  GI50: > 100 µM
  LC50 (50% net cell kill): > 100 µM
SF-268
  GI50: > 100 µM
  LC50: > 100 µM
IGROV-1
  GI50: 43.1 µM
  LC50 (concentration killing 50% of cells relative to time zero): > 100 µM
OVCAR-8
  GI50: 69.8 µM
  LC50 (50% net cell kill): > 100 µM
SR
  GI50: 2.83 µM
  LC50: > 100 µM
SK-OV-3
  GI50: > 100 µM
  LC50 (concentration killing 50% of cells): > 100 µM
OVCAR-5
  GI50: > 100 µM
  LC50: > 100 µM
NCI/ADR-RES
  GI50: 7.04 µM
  CC50: > 100 µM
HL-60(TB)
  GI50: 2.23 µM
  CC50: > 100 µM
U-251
  GI50: 1.5 µM
  CC50: > 100 µM
CAKI-1
  GI50: > 100 µM
  LC50: > 100 µM
BT-549
  GI50: 10.9 µM
  LC50 (50% net cell kill vs time zero): > 100 µM
SW-620
  GI50: 35.8 µM
  LC50: > 100 µM

## COc1cc(C2CC(c3ccc(Nc4ccnc5cc(Cl)ccc45)cc3)=NN2C=O)cc(OC)c1OC (centres undefined)
MDA-MB-468
  GI50: 1.83 µM
  LC50: 40.9 µM
[1]
  GI50: 11.7 µM
  LC50: > 100 µM
HCT-15
  GI50: 3.56 µM
  LC50 (concentration killing 50% of cells relative to time zero): > 100 µM
ACHN
  GI50: 3.24 µM
  CC50: 47 µM
RXF 393
  GI50: 2.22 µM
  LC50 (concentration killing 50% of cells): > 100 µM
Plasmodium falciparum
  inhibition at 20 µg/mL: 5.8%
NCI-H460
  GI50: 4.42 µM
  LC50: > 100 µM
HT-29
  GI50: 2.83 µM
  LC50: > 100 µM
MCF7
  GI50: 3.23 µM
  CC50: > 100 µM
SF-539
  GI50: 2.75 µM
  CC50: 37.6 µM
Hs-578T
  GI50: 3.24 µM
  LC50 (50% net cell kill): > 100 µM
SF-268
  GI50: 28 µM
  LC50: > 100 µM
IGROV-1
  GI50: 22.3 µM
  LC50 (concentration killing 50% of cells relative to time zero): > 100 µM
OVCAR-8
  GI50: 9.98 µM
  LC50 (50% net cell kill): > 100 µM
SR
  GI50: 2.58 µM
  LC50: > 100 µM
SK-OV-3
  GI50: 3.36 µM
  LC50 (concentration killing 50% of cells): 55.8 µM
OVCAR-5
  GI50: 69.2 µM
  LC50: > 100 µM
NCI/ADR-RES
  GI50: 7.88 µM
  CC50: > 100 µM
HL-60(TB)
  GI50: 2.53 µM
  CC50: 75.8 µM
U-251
  GI50: 2.06 µM
  CC50: 19.4 µM
CAKI-1
  GI50: 5.47 µM
  LC50: > 100 µM
BT-549
  GI50: 1.91 µM
  LC50 (50% net cell kill vs time zero): 8.23 µM
SW-620
  GI50: 3.49 µM
  LC50: > 100 µM

## Cc1ccc(C2CC(c3ccc(Nc4ccnc5cc(Cl)ccc45)cc3)=NN2C=O)cc1 (centres undefined)
MDA-MB-468
  GI50: 1.51 µM
  LC50: > 100 µM
[1]
  LC50: > 100 µM
HCT-15
  GI50: 2.78 µM
  LC50 (concentration killing 50% of cells relative to time zero): > 100 µM
ACHN
  GI50: 3.27 µM
  CC50: > 100 µM
RXF 393
  GI50: 4.89 µM
  LC50 (concentration killing 50% of cells): > 100 µM
Plasmodium falciparum
  inhibition at 20 µg/mL: 0%
NCI-H460
  GI50: > 100 µM
  LC50: > 100 µM
HT-29
  GI50: 6.09 µM
  LC50: > 100 µM
MCF7
  GI50: 8.39 µM
  CC50: > 100 µM
SF-539
  GI50: > 100 µM
  CC50: > 100 µM
Hs-578T
  GI50: 5.64 µM
  LC50 (50% net cell kill): > 100 µM
SF-268
  GI50: 8.61 µM
  LC50: > 100 µM
IGROV-1
  GI50: 26.6 µM
  LC50 (concentration killing 50% of cells relative to time zero): > 100 µM
OVCAR-8
  GI50: > 100 µM
  LC50 (50% net cell kill): > 100 µM
SR
  GI50: 3.18 µM
  LC50: > 100 µM
SK-OV-3
  GI50: > 100 µM
  LC50 (concentration killing 50% of cells): > 100 µM
OVCAR-5
  GI50: > 100 µM
  LC50: > 100 µM
NCI/ADR-RES
  GI50: 5.22 µM
  CC50: > 100 µM
HL-60(TB)
  GI50: 2.27 µM
  CC50: > 100 µM
U-251
  GI50: > 100 µM
  CC50: > 100 µM
CAKI-1
  GI50: > 100 µM
  LC50: > 100 µM
BT-549
  GI50: 1.65 µM
  LC50 (50% net cell kill vs time zero): > 100 µM
SW-620
  GI50: > 100 µM
  LC50: > 100 µM

From ChEMBL document CHEMBL2417469, “Synthesis of novel analogs of 2-pyrazoline obtained from [(7-chloroquinolin-4-yl)amino]chalcones and hydrazine as potential antitumor and antimalarial agents” (Eur J Med Chem, 2013)
